Laboratory results as given in ChEMBL document CHEMBL1137540, “Synthesis and in vitro evaluation of leishmanicidal and trypanocidal activities of N-quinolin-8-yl-arylsulfonamides” (Bioorg Med Chem, 2007).

What was measured:
[1] = test system: Leishmania amazonensis; experiment: Reduction of Leishmania amazonensis 575 infection in mouse peritoneal macrophage at 5 uM after 48 hrs; assay type: functional; set-up: scale not given: the % may be the effect or the level left
In short: (§1)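 Peritoneal macrophages from female albino Swiss mice were grown on glass slides in DMEM with 20% heat-inactivated FBS at 37 °C, 5% CO2. Cells were infected with L. amazonensis promastigotes at 1:10 cell:parasite for 4 h, then treated for 48 h. Slides were methanol-fixed and Giemsa-stained, and 500 random cells were scored for infection rate. Values are the mean of two experiments.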

[2] = Cytotoxicity against Vero cells by MTT assay; assay type: cell-based; settings: African green monkey
In short: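 Vero cells were exposed to compounds for 72 h at 37 °C, then incubated with MTT for 4 h. Formazan was dissolved in DMSO and read at 540 nm. CC50 was derived by linear regression, with ANOVA and Dunnett's test.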

[3] = test system: Leishmania amazonensis; experiment: Reduction of Leishmania amazonensis 575 infection in mouse peritoneal macrophage at 25 uM after 48 hrs; assay type: functional; set-up: scale not given: the % may be the effect or the level left; in short: as §1
[4] = test system: Leishmania amazonensis; experiment: Antiprotozoal activity against Leishmania amazonensis 575 in vero cells; assay type: functional, organism-based; settings: promastigotes, in the assay text read “promastigotes” for “in vero cells”
In short: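 Axenic growth assay: L. amazonensis 575 promastigotes were grown in Schneider's medium with 5% heat-inactivated FBS, and T. cruzi Y epimastigotes in LIT medium with 10% FBS. Parasites at 1 × 10^6 cells/ml were exposed to 0.2–100 µM for 72 h at 28 °C. Survivors were counted in a Neubauer chamber. Three experiments were run in triplicate, and IC50 was derived by linear regression.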

[5] = test system: Trypanosoma cruzi; experiment: Antiprotozoal activity against Trypanosoma cruzi Y in vero cells; assay type: functional, organism-based
[6] = test system: Leishmania chagasi; experiment: Antiprotozoal activity against Leishmania chagasi PP75 in vero cells; assay type: functional, organism-based
[7] = test system: Leishmania amazonensis; experiment: Reduction of Leishmania amazonensis 575 infection in mouse peritoneal macrophage at 1 uM after 48 hrs; assay type: functional; set-up: scale not given: the % may be the effect or the level left; in short: as §1
[8] = test system: Trypanosoma cruzi; experiment: Reduction of Trypanosoma cruzi Y amastigotes infection in Vero cells at 25 uM after 48 hrs; assay type: functional; set-up: scale not given: the % may be the effect or the level left
In short: (§2)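 Vero cells on glass slides in DMEM with 5% FBS at 37 °C, 5% CO2 were infected with culture-derived trypomastigotes at 1:10 cell:parasite for 6 h. Non-adherent parasites were washed off, and cells were treated for 48 h. Slides were methanol-fixed and Giemsa-stained, and 500 random cells were examined at 1000× for infection rate. Values are the mean of two experiments.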

[9] = test system: Leishmania amazonensis; experiment: Reduction of Leishmania amazonensis 575 amastigotes infection in mouse peritoneal macrophage at 10 uM after 48 hrs; assay type: functional; set-up: scale not given: the % may be the effect or the level left; in short: as §1
[10] = test system: Trypanosoma cruzi; experiment: Reduction of Trypanosoma cruzi Y amastigotes infection in Vero cells at 5 uM after 48 hrs; assay type: functional; set-up: scale not given: the % may be the effect or the level left; in short: as §2
[11] = test system: Trypanosoma cruzi; experiment: Reduction of Trypanosoma cruzi Y amastigotes infection in Vero cells at 1 uM after 48 hrs; assay type: functional; set-up: scale not given: the % may be the effect or the level left; in short: as §2

O=S(=O)(Nc1cccc2cccnc12)c1ccc(-c2ccccc2)cc1
Activity [1]: 72.3%
CC50 [2]: 245 µM
Activity [3]: 82.1%
IC50 [4]: 6.27 µM
IC50 [5]: > 100 µM
IC50 [6]: 2.18 µM
Activity [7]: 60%

CCCc1ccc(S(=O)(=O)Nc2c(Br)cc(Br)c3cccnc23)cc1
IC50 [4]: > 100 µM
IC50 [5]: > 100 µM
IC50 [6]: > 100 µM

CN(C)c1cccc2c(S(=O)(=O)Nc3cccc4cccnc34)cccc12
Activity [1]: 48.2%
CC50 [2]: 84.2 µM
Activity [3]: Toxic
IC50 [4]: 7.18 µM
IC50 [5]: > 100 µM
IC50 [6]: 3.53 µM
Activity [7]: 25.7%

O=S(=O)(Nc1cccc2cccnc12)c1cc(F)cc(F)c1
CC50 [2]: 66.3 µM
IC50 [4]: 2.12 µM
IC50 [5]: > 100 µM
IC50 [6]: 0.45 µM

O=S(=O)(Nc1cccc2cccnc12)c1ccc(Br)cc1
CC50 [2]: 88.7 µM
IC50 [4]: 4.94 µM
IC50 [5]: > 100 µM
IC50 [6]: 2.99 µM

CC(C)c1cc(C(C)C)c(S(=O)(=O)Nc2cccc3cccnc23)c(C(C)C)c1
IC50 [4]: > 100 µM
IC50 [5]: > 100 µM
IC50 [6]: > 100 µM

O=C(Cn1ccnc1[N+](=O)[O-])NCc1ccccc1 [BENZNIDAZOLE]
CC50 [2]: > 1000 µM
IC50 [5]: 14.6 µM
Activity [8]: 92%

CCCc1ccc(S(=O)(=O)Nc2cccc3cccnc23)cc1
Activity [1]: 52.2%
CC50 [2]: 64.4 µM
Activity [3]: 63.7%
IC50 [4]: 14.5 µM
IC50 [5]: > 100 µM
IC50 [6]: 14 µM
Activity [7]: 18.7%

CCCc1ccc(S(=O)(=O)Nc2cc(OC)cc3ccc(C)nc23)cc1
IC50 [4]: > 100 µM
IC50 [5]: > 100 µM
IC50 [6]: > 100 µM

O=[N+]([O-])c1ccc(S(=O)(=O)Nc2cccc3cccnc23)cc1
IC50 [4]: > 100 µM
IC50 [5]: > 100 µM
IC50 [6]: > 100 µM

C[C@@H]1[C@H](O)[C@@H](C)/C=C/C=C/C=C/C=C/C=C/C=C/C=C/[C@H](O[C@@H]2O[C@H](C)[C@@H](O)[C@H](N)[C@@H]2O)C[C@@H]2O[C@](O)(C[C@@H](O)C[C@@H](O)[C@H](O)CC[C@@H](O)C[C@@H](O)CC(=O)O[C@H]1C)C[C@H](O)[C@H]2C(=O)O [AMPHOTERICIN B]
CC50 [2]: 98.4 µM
IC50 [4]: 0.31 µM
IC50 [6]: 0.25 µM
Activity [9]: 97%

O=S(=O)(Nc1cccc2cccnc12)c1cc(Br)c(Br)s1
CC50 [2]: 68.7 µM
IC50 [4]: 2.85 µM
IC50 [5]: > 100 µM
IC50 [6]: 0.53 µM

O=S(=O)(Nc1cccc2cccnc12)c1ccc(F)cc1
IC50 [4]: > 100 µM
IC50 [5]: > 100 µM
IC50 [6]: > 100 µM

O=S(=O)(Nc1cccc2cccnc12)c1cnc(Cl)c(Br)c1
Activity [1]: 67.1%
CC50 [2]: 67.4 µM
Activity [3]: 84.8%
IC50 [4]: 2.25 µM
IC50 [5]: 31.8 µM
IC50 [6]: 0.56 µM
Activity [7]: 52%
Activity [8]: 96.4%
Activity [10]: 85.2%
Activity [11]: 78.6%
